Results taken from ChEMBL document CHEMBL5303300, “EUbOPEN Chemogenomics Library - Multiplex” (2023).
“And” between values parts separate entries of the source, which are not always exact repeats. Identical values can stand only once.

Assays:
HEK-293T = test: Multiplex assay against HEK293T; assay type: toxicity, cell-based; details: human, number of replicates 2
Summary of the method: (§1)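 Live cells were stained at seeding with Hoechst33342, BioTracker Green Microtubule Cytoskeleton Dye, MitoTracker Red and Annexin V Alexa Fluor 680. Following compound addition, they were imaged on a CQ1 microscope at 37°C and 5% CO2 and gated by CellPathfinder machine learning into Hoechst high-intensity objects or normal cells, with normal cells split into healthy, pyknosed or fragmented nuclei and pyknosed cells into mitotic or apoptotic. Tubulin, mitochondrial-mass and membrane-permeability phenotypes are per cents of healthy-nucleus cells.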

U2OS = test: Multiplex assay against U2OS; assay type: toxicity, cell-based; details: human, number of replicates 2; summary of the method: as §1
[1] = 24 h, 1 µM, compound concentration 1 uM
[2] = 24 h, 10 µM, compound concentration 10 uM
[3] = 48 h, 1 µM, compound concentration 1 uM
[4] = 48 h, 10 µM, compound concentration 10 uM
[5] = 12 h, 1 µM, compound concentration 1 uM
[6] = 12 h, 10 µM, compound concentration 10 uM

## Cc1cc(-c2cnc(N)c3c(-c4ccc5scnc5c4)csc23)n(C)n1
HEK-293T; [1]
  Population Normal (%): 91% and 90%
  Population Pyknosed Nuclei (%): 7%
  Population Tubulin-Different-Phenotype (%): 38% and 39%
  Total Cell Count: 943 and 990
HEK-293T; [2]
  Population Apoptotic (%): 56% and 69%
  Population Fragmented Nuclei (%): 6% and 3%
  Population Healthy Nuclei (%): 79% and 82%
  Population Hoechst High Intensity Objects (%): 17% and 13%
  Population Membrane Permeable-Phenotype (%): 2% and 1%
  Population Mitochondria Different-Phenotype (%): 65%
  Population Mitotic Cells (%): 43% and 30%
  Population Normal (%): 82% and 86%
  Population Pyknosed Nuclei (%): 14%
  Population Tubulin-Different-Phenotype (%): 94% and 92%
  Total Cell Count: 457 and 429
HEK-293T; [3]
  Population Apoptotic (%): 17% and 10%
  Population Fragmented Nuclei (%): 14% and 9%
  Population Healthy Nuclei (%): 83% and 86%
  Population Hoechst High Intensity Objects (%): 9% and 10%
  Population Membrane Permeable-Phenotype (%): 6% and 2%
  Population Mitochondria Different-Phenotype (%): 0%
  Population Mitotic Cells (%): 82% and 89%
  Population Normal (%): 90% and 89%
  Population Pyknosed Nuclei (%): 2% and 4%
  Population Tubulin-Different-Phenotype (%): 19%
  Total Cell Count: 2410 and 2184
HEK-293T; [4]
  Population Apoptotic (%): 62% and 80%
  Population Fragmented Nuclei (%): 9%
  Population Healthy Nuclei (%): 85% and 84%
  Population Hoechst High Intensity Objects (%): 17%
  Population Membrane Permeable-Phenotype (%): 7% and 2%
  Population Mitochondria Different-Phenotype (%): 24% and 30%
  Population Mitotic Cells (%): 37% and 20%
  Population Normal (%): 82%
  Population Pyknosed Nuclei (%): 5%
  Population Tubulin-Different-Phenotype (%): 89% and 92%
  Total Cell Count: 772 and 677
U2OS; [5]
  Population Apoptotic (%): 50% and 66%
  Population Fragmented Nuclei (%): 8% and 7%
  Population Healthy Nuclei (%): 86% and 83%
  Population Hoechst High Intensity Objects (%): 0%
  Population Membrane Permeable-Phenotype (%): 0% and 1%
  Population Mitochondria Different-Phenotype (%): 0%
  Population Mitotic Cells (%): 50% and 33%
  Population Normal (%): 100%
  Population Pyknosed Nuclei (%): 4% and 8%
  Population Tubulin-Different-Phenotype (%): 75% and 76%
  Total Cell Count: 46 and 136
U2OS; [6]
  Population Apoptotic (%): 66% and 65%
  Population Healthy Nuclei (%): 56% and 80%
  Population Hoechst High Intensity Objects (%): 0%
  Population Membrane Permeable-Phenotype (%): 8% and 11%
  Population Mitochondria Different-Phenotype (%): 17% and 15%
  Population Mitotic Cells (%): 33% and 34%
  Population Normal (%): 100%
  Population Pyknosed Nuclei (%): 24% and 13%
  Population Tubulin-Different-Phenotype (%): 51% and 38%
U2OS; [1]
  Population Apoptotic (%): 50% and 55%
  Population Fragmented Nuclei (%): 5% and 4%
  Population Healthy Nuclei (%): 87% and 86%
  Population Hoechst High Intensity Objects (%): 0%
  Population Membrane Permeable-Phenotype (%): 0% and 1%
  Population Mitochondria Different-Phenotype (%): 0%
  Population Mitotic Cells (%): 50% and 44%
  Population Normal (%): 100% and 99%
  Population Pyknosed Nuclei (%): 7% and 8%
  Population Tubulin-Different-Phenotype (%): 85% and 83%
U2OS; [2]
  Population Apoptotic (%): 76% and 84%
  Population Healthy Nuclei (%): 56% and 80%
  Population Hoechst High Intensity Objects (%): 1% and 0%
  Population Membrane Permeable-Phenotype (%): 8% and 7%
  Population Mitochondria Different-Phenotype (%): 29% and 19%
  Population Mitotic Cells (%): 23% and 15%
  Population Normal (%): 98% and 99%
  Population Pyknosed Nuclei (%): 25% and 15%
  Population Tubulin-Different-Phenotype (%): 42% and 36%
U2OS; [3]
  Population Apoptotic (%): 50% and 60%
  Population Fragmented Nuclei (%): 1% and 5%
  Population Healthy Nuclei (%): 90% and 86%
  Population Hoechst High Intensity Objects (%): 0%
  Population Membrane Permeable-Phenotype (%): 1%
  Population Mitochondria Different-Phenotype (%): 1%
  Population Mitotic Cells (%): 50% and 39%
  Population Normal (%): 100%
  Population Pyknosed Nuclei (%): 7%
  Population Tubulin-Different-Phenotype (%): 81% and 83%
U2OS; [4]
  Population Apoptotic (%): 73% and 82%
  Population Fragmented Nuclei (%): 12% and 5%
  Population Healthy Nuclei (%): 52% and 78%
  Population Hoechst High Intensity Objects (%): 2% and 0%
  Population Membrane Permeable-Phenotype (%): 7%
  Population Mitochondria Different-Phenotype (%): 19% and 13%
  Population Mitotic Cells (%): 26% and 17%
  Population Normal (%): 97% and 99%
  Population Pyknosed Nuclei (%): 35% and 15%
  Population Tubulin-Different-Phenotype (%): 41% and 33%
